Source: ChEMBL document CHEMBL3352277, “Click approach to the discovery of 1,2,3-triazolylsalicylamides as potent Aurora kinase inhibitors” (Bioorg Med Chem, 2014)
Calls of active or inactive are those of the source. The rule behind the calls is not given here.

Columns and labels:
[1] = biological target: T1, Aurora kinase A (Homo sapiens) (UniProt O14965); assay: Inhibition of Aurora A (unknown origin) at 10 uM using [33P]-ATP and 10 uM ATP after 2 hrs
T1 sequence (whole entry): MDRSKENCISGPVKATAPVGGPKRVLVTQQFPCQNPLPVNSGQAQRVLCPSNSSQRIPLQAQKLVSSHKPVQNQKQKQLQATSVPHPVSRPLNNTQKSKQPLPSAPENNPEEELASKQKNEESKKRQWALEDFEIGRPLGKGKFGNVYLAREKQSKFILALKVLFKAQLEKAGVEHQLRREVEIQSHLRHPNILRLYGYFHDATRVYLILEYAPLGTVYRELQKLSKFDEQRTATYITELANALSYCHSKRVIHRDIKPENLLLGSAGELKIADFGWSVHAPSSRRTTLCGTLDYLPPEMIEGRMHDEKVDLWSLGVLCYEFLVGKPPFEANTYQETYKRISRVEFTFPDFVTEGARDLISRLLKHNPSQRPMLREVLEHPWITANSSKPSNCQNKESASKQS

Aurora kinase B [2] = biological target: T2, Aurora kinase B (Homo sapiens, UniProt Q96GD4); assay: Inhibition of Aurora B (unknown origin) at 10 uM using [33P]-ATP and 10 uM ATP after 2 hrs
T2 sequence (Q96GD4 whole entry): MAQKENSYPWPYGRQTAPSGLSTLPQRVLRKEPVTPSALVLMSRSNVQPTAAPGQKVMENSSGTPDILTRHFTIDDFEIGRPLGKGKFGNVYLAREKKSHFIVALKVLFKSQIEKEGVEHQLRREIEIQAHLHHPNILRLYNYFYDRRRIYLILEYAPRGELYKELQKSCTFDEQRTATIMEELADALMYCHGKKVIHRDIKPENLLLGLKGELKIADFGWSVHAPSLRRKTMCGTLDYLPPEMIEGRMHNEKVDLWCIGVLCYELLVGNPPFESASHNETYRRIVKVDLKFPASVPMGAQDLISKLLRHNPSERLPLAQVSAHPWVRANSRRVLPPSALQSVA

[3] = biological target: Serine/threonine-protein kinase pim-1 (Homo sapiens) (UniProt P11309); assay: Inhibition of […] (unknown origin) at 10 uM
Sequence of Serine/threonine-protein kinase pim-1 (Homo sapiens) (P11309 whole entry, looked up): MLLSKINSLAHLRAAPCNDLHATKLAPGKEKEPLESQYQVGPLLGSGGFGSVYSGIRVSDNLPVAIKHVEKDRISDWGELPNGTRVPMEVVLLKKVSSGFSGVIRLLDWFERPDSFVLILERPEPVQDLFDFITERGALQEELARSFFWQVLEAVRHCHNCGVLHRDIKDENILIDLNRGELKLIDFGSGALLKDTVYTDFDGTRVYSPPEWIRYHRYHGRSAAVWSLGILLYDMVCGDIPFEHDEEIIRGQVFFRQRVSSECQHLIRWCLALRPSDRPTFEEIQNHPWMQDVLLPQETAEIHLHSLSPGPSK
Summary of the method: (§1)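 Single 10 µM concentration against a 40-kinase panel on the radiometric HotSpot platform. Kinase and substrate were added before ³³P-ATP started the reaction, which ran 2 h at room temperature.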

[4] = biological target: Glycogen synthase kinase-3 beta (Homo sapiens) (UniProt P49841); assay: Inhibition of GSK3beta (unknown origin) at 10 uM; summary of the method: as §1
Sequence of Glycogen synthase kinase-3 beta (Homo sapiens) (P49841 whole entry, looked up): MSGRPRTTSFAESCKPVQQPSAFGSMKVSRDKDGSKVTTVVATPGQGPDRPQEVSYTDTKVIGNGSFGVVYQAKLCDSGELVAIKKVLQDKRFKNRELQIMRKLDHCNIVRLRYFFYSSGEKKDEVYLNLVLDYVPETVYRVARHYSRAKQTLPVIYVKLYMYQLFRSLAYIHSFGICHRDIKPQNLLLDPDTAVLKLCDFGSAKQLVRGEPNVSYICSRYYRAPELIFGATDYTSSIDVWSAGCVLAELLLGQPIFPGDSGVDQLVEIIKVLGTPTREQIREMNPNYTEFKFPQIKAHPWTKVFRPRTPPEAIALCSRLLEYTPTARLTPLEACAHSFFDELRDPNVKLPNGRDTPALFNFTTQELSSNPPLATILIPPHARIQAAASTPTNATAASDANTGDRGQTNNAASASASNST

[5] = tested on: Epidermal growth factor receptor (Homo sapiens), P00533 [L858R]; assay: Inhibition of EGFR L858R mutant (unknown origin) at 10 uM; format: protein assay; summary of the method: as §1
Sequence of Epidermal growth factor receptor (Homo sapiens), P00533 [L858R] (P00533 whole entry L858R): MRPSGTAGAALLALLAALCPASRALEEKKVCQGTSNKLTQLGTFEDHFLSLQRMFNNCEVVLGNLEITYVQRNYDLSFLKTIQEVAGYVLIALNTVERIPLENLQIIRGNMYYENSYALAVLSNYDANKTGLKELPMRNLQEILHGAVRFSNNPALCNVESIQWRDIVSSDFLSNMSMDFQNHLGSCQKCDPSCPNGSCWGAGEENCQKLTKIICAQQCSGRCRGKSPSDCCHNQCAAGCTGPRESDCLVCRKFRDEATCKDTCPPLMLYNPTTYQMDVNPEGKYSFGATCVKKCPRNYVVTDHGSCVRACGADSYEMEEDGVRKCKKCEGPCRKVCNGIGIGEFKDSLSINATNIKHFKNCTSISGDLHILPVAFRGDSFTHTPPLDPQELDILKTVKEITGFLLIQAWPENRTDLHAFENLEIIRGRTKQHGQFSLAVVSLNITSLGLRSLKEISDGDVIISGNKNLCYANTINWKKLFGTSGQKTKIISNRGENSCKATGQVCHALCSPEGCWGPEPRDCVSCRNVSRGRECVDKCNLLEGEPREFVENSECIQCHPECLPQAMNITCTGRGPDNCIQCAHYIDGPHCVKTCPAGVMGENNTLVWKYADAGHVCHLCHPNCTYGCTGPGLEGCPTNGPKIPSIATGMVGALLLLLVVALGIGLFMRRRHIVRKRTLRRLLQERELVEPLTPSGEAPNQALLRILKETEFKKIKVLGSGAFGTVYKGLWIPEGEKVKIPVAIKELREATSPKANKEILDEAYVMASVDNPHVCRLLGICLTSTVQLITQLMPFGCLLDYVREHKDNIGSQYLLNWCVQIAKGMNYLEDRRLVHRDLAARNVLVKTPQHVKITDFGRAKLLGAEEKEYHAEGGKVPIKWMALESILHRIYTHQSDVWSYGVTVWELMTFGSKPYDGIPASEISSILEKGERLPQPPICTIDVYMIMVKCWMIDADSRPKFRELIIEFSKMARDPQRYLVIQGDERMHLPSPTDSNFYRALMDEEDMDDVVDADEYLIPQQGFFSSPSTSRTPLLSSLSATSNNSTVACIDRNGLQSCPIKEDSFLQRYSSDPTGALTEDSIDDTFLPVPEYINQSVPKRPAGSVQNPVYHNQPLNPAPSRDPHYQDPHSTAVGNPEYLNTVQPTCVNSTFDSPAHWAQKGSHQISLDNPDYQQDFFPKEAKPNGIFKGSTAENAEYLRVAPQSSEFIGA

[6] = biological target: T1, Aurora kinase A (Homo sapiens); assay: Inhibition of Aurora A (unknown origin) at 10 uM
Aurora kinase A = biological target: T3, Aurora kinase A (Homo sapiens, UniProt O14965); assay: Inhibition of Aurora A (unknown origin) using [33P]-ATP and 10 uM ATP after 2 hrs
T3 sequence (O14965 whole entry): T1 sequence (whole entry)

Aurora kinase B [7] = biological target: T2, Aurora kinase B; assay: Inhibition of Aurora B (unknown origin) using [33P]-ATP and 10 uM ATP after 2 hrs

| inhibition [1] | inhibition (Aurora kinase B [2]) | inhibition [3] | inhibition [4] | inhibition [5] | inhibition [6] | IC50 (Aurora kinase A) | IC50 (Aurora kinase B [7]) | SMILES |
| --- | --- | --- | --- | --- | --- | --- | --- | --- |
| 83.3% | 50.3% |  |  |  |  |  |  | COc1cccc(NC(=O)c2cc(-n3cc(-c4cc(OC)cc(OC)c4)nn3)ccc2O)c1 |
|  |  | Active | Active | Active | 74.5% |  |  | COc1cc(OC)cc(-c2cn(-c3ccc(O)c(C(=O)Nc4cccc(C(F)(F)F)c4)c3)nn2)c1 |
| 90.5% | 57.3% |  |  |  |  | 1820 nM | 63200 nM | COC(=O)c1cccc(-c2cn(-c3ccc(O)c(C(=O)Nc4cccc(C(F)(F)F)c4)c3)nn2)c1 |
| 90.2% | 71.3% |  |  |  |  | 370 nM | 3580 nM | COC(=O)c1cccc(NC(=O)c2cc(-n3cc(-c4cc(OC)cc(OC)c4)nn3)ccc2O)c1 |
